Results published in paper PMC11040699 (JACS Au, 2024).
“Also recorded” adds a separate entry of the source. Residues, ends and D or L forms follow the SMILES beside them. No end group written: not given here. *: point of attachment. Acetyl(9-fluorenyl) = O=C(CC1c2ccccc2-c2ccccc21)*

B1: fibroblast growth factor 23 (ligand)
chain: YPNASPLLGSSWGGLIHLYTATARNSYHLQIHKNGHVDGAPHQTIYSALMIRSEDAGFVVITGVMSRRYLCMDFRGNIFGSHYFDPENCRFQHQTLENGYDVYHSPQYHFLVSLGRAKRAFLPGMNPPPYSQFLSRRNEIPLIHFNTPIPRRHTRSAEDDSERDPLNVLKPRARMTPAPASCSQELPSAEDNSPMASDPLGVVRGGRVNTHAGGTGPEGCRPFAKFI

What was measured:
[1] = biological target: T1, recombinant mouse α-Klotho (mKlotho) (Mus musculus, UniProt O35082); assay: Competition binding assay with BLI against immobilized Pep-10-Biotin, mKlotho
T1 sequence (O35082 35-960): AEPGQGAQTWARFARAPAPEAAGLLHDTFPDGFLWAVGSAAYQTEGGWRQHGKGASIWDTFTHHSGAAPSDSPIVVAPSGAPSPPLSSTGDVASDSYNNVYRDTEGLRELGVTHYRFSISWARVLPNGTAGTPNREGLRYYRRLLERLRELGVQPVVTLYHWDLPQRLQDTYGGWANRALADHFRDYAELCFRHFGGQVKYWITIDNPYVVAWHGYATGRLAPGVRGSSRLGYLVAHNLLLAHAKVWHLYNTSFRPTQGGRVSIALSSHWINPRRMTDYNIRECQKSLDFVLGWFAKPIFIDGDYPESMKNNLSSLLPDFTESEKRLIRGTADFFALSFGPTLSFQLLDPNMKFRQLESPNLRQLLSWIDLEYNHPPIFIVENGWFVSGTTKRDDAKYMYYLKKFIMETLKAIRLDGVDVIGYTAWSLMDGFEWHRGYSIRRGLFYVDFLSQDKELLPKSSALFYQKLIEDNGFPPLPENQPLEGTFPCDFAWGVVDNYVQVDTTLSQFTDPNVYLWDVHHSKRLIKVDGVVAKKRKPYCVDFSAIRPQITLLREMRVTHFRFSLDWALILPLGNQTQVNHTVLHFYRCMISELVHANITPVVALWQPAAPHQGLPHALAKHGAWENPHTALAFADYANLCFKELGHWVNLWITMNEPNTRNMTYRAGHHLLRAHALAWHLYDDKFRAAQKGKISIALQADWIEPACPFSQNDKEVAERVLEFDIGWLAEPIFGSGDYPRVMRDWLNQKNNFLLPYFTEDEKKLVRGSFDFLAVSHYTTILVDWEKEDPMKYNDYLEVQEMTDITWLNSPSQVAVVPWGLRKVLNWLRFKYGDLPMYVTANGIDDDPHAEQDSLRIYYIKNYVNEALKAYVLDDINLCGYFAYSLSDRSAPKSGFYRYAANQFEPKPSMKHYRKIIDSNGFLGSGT

[2] = test system: endogenous hKlotho in HK-2 cell lysate; assay: Pull-down assay from HK-2 cell lysate; format: binding, human; conditions: for selectivity of pull-down by silver stain, HK-2 cell lysate: silver stain of eluents
Method in brief: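 HK-2 cells (Keratinocyte SFM with bovine pituitary extract and EGF; 37 °C, 5% CO2) were scraped and lysed in RIPA with protease inhibitors; 20% kept as input. 200 μg lysate: unlabelled competitor preincubated 15 min, then biotinylated probe 30 min RT. Streptavidin magnetic beads 20 min, PBS washes, 8 M urea elution 30 min. SDS-PAGE, then silver stain or KM2076 western (1:1000, 4 °C overnight; HRP anti-rat; chemiluminescence). Bands quantified by densitometry.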

[3] = biological target: recombinant mouse α-Klotho (mouse) (UniProt O35082); assay: BLI
Target sequence in this assay (O35082 35-1014): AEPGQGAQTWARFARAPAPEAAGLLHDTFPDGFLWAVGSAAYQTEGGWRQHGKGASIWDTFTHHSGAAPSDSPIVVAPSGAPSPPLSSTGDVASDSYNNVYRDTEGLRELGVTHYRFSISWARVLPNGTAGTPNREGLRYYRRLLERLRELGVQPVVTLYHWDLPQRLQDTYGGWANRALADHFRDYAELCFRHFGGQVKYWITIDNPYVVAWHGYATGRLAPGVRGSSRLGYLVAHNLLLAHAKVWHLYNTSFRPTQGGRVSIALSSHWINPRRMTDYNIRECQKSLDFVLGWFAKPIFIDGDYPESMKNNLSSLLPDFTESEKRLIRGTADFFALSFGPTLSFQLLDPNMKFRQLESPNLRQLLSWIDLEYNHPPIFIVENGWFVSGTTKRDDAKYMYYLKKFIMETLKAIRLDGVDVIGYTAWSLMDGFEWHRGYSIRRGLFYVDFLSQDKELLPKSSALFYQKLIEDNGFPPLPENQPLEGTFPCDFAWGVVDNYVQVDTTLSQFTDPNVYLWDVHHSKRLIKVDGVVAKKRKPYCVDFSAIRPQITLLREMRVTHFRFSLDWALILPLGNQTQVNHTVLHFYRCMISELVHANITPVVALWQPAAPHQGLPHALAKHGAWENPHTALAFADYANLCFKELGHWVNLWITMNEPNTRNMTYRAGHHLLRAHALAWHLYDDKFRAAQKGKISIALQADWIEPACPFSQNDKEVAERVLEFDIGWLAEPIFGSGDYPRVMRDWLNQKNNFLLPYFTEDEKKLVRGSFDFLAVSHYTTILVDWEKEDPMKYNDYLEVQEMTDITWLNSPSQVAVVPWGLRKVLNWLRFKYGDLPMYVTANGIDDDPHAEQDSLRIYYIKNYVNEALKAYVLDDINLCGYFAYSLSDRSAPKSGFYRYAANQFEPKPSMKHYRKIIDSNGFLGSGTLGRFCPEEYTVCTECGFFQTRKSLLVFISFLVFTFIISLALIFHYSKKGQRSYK

[4] = biological target: recombinant mouse α-Klotho (mouse) (UniProt O35082); assay: affinity selection-mass spectrometry
[5] = biological target: recombinant human α-Klotho (human) (UniProt Q9UEF7); assay: BLI
Sequence of recombinant human α-Klotho (human) (Q9UEF7 34-1012): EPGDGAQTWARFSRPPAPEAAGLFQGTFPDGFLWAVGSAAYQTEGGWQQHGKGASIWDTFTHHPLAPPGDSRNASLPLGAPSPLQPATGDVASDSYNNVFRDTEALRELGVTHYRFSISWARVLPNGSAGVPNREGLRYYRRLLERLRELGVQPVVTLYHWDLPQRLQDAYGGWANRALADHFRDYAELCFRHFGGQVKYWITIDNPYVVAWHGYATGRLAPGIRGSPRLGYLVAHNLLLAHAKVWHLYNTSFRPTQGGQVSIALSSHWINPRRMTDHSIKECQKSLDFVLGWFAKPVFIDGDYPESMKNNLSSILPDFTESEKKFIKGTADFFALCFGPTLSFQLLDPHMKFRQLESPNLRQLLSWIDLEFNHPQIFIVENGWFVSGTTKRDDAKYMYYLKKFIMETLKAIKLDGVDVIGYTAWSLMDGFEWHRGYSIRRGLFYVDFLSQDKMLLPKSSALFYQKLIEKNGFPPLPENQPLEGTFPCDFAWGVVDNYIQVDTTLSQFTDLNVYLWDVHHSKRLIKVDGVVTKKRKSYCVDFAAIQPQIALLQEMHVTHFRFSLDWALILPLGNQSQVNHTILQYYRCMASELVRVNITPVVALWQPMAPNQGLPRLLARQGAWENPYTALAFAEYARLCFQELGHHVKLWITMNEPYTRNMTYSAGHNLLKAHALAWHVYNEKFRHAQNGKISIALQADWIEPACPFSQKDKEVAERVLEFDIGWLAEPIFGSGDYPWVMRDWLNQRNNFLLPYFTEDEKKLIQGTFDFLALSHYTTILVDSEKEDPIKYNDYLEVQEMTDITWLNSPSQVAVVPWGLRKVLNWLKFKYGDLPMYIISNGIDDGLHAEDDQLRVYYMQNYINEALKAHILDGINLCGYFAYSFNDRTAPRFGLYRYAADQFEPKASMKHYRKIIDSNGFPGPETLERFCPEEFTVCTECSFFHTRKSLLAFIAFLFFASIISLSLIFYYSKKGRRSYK

| Molecule | Kd [3] | also measured |
| --- | --- | --- |
| CSCC[C@H](NC(=O)[C@H](CCCNC(=N)N)NC(=O)[C@H](C)NC(=O)[C@H](CCCNC(=N)N)NC(=O)[C@@H]1CCCN1C(=O)[C@H](CCCNC(=N)N)NC(=O)[C@@H](NC(=O)[C@@H](NC(=O)CNC(=O)[C@H](CC(C)C)NC(=O)[C@@H]1CCCN1C(=O)[C@H](CC(=O)O)NC(=O)[C@H](CO)NC(=O)[C@H](C)NC(=O)[C@H](CCSC)NC(=O)[C@@H]1CCCN1C(=O)CC1c2ccccc2-c2ccccc21)C(C)C)C(C)C)C(N)=O [K1] ({Acetyl(9-fluorenyl)}-PMASDPLGVVRPRARM-NH2) |  | fold change of competition KD relative to Pep-10 [1]: 89 fold |
| Biotin-PEG4-PMASDPLGVVRPRAM [Pep-10-Biotin] |  | selectivity of pull-down by silver stain, HK-2 cell lysate ([2]; 50 nM of biotinylated peptides): not enriched; selectivity of pull-down by silver stain, HK-2 cell lysate ([2]; legend of Figure 4D, 200 nM printed, n = 2): not able to enrich Klotho; Klotho enrichment in pulled-down fraction, HK-2 cell lysate ([2]; western blot, probe at 2 μM, n = 2): minor enrichment; also recorded: moderately enriched |
| fluorenyl-ASDPLGVVRGRAR (not fully specified (C-terminus)) [K17] | 9 nM |  |
| fluorenyl-ASDPLGVVRPRA [K4] | 139 nM | recovery yield [4]: 0.5% |
| fluorenyl-ASDPLGVVRGRA [K12] | 19 nM |  |
| fluorenyl-PMASDPLGVVRARARM [K1 P12A] | 15 nM |  |
| B1 |  | Kd [5]: 151 nM |
| fluorenyl-PMASDPLGVVRPRARM [K1] | 66 nM |  |
| PMASDPLGVVRPRARM [Pep-10] | 5900 nM |  |
